Test results from ChEMBL document CHEMBL2016500, “Discovery and evaluation of spirocyclic derivatives as antagonists of the neuropeptide Y5 receptor” (Bioorg Med Chem Lett, 2012).
The source made the active and inactive calls. The calls are words filed in the database; no cut-off is given here.

Legend:
Liver microsomes [1] = test: Intrinsic clearance in human liver microsomes; format: ADME, Microsome
In short: (§1)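 Metabolic stability in human or rat liver microsome preparations. Total intrinsic clearance scaled from in vitro microsomal half-life, given in […].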

[2] = target: T1, Neuropeptide Y receptor type 5 (Homo sapiens, UniProt Q15761); test: Displacement of [125I]PPY from human recombinant NPYY5 receptor expressed in insect Sf9 membranes; format: cell membranes
T1 sequence (Q15761 whole entry): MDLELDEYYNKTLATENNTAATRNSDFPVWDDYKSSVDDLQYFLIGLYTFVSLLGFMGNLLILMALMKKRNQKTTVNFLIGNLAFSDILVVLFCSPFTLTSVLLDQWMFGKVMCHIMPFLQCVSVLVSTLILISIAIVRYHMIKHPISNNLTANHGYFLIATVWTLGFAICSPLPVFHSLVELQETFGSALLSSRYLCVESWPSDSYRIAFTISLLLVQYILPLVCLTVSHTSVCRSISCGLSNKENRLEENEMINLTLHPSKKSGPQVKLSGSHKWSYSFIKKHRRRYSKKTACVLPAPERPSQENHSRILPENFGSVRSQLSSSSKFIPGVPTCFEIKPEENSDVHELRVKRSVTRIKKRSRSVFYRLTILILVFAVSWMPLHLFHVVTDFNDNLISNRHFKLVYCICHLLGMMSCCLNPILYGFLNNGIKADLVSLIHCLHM

Liver microsomes [3] = test: Intrinsic clearance in rat liver microsomes; format: ADME, Microsome; in short: as §1
Rattus norvegicus [4] = test: Antiobesity activity in diet-induced obese rat assessed as decrease body weight at 5 mg/kg bid; format: functional, organism-based; set-up: dose 5 mg/kg
In short: (§2)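 Diet-induced obese rats dosed 5 mg/kg bid over a 4-day study. Food intake and body weight followed.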

Rattus norvegicus [5] = test: Antiobesity activity in diet-induced obese rat assessed as decrease in food intake at 5 mg/kg bid; format: functional; set-up: scale not given: the % may be the effect or the level left; in short: as §2
[6] = Oral bioavailability in rat; format: ADME, organism-based; conditions: in vivo
Brain = test: Unbound concentration in diet-induced obese rat brain at 5 mg/kg bid; conditions: in vivo
Plasma = test: Unbound fraction in diet-induced obese rat plasma at 5 mg/kg bid; format: ADME, organism-based; set-up: dose 5 mg/kg; conditions: in vivo
In short: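 Diet-induced obese rats given 5 mg/kg bid. Unbound drug concentrations measured in plasma and brain.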

[7] = Half life in rat; format: ADME, organism-based; conditions: in vivo
[8] = Ratio of unbound fraction in rat brain at 5 mg/kg bid to Ki for human recombinant NPYY5 receptor expressed in insect Sf9 membranes; format: ADME, organism-based, Membrane; set-up: dose 5 mg/kg; conditions: in vivo
In short: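 Unbound drug concentrations were measured in plasma and brain of diet-induced obese rats dosed at 5 mg/kg bid. The ratio is unbound brain concentration divided by Ki.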

[9] = target: T2, Neuropeptide Y receptor type 1 (Homo sapiens, UniProt P25929); test: Binding affinity to human NPYY1
T2 sequence (P25929 whole entry): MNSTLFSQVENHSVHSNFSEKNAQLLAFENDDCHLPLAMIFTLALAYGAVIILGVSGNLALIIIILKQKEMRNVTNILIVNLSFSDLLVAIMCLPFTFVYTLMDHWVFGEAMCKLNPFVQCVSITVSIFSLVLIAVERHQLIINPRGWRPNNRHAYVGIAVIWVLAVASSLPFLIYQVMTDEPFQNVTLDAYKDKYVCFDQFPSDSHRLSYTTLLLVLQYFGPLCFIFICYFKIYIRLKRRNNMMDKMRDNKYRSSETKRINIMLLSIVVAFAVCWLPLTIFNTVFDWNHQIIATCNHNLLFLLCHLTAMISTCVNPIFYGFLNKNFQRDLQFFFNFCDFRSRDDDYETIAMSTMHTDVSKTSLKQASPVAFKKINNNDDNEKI

[10] = Ratio of unbound fraction in plasma to brain in rat; format: ADME, cell-free
In short: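 Unbound fraction measured separately in rat plasma and in rat brain; the value is expressed as fu,plasma/fu,brain.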

What does the source list for `CN(C(=O)Nc1cnc(-c2ccccc2)cn1)[C@H]1CC[C@@]2(CC1)OC(=O)c1ccncc12`?
CLint (Liver microsomes [1]): < 7 mL/min/kg; Ki [2]: 0.9 nM; CLint (Liver microsomes [3]): 12 mL/min/kg

With `O=C(Nc1ccn(-c2ccccc2F)n1)NC1CCC2(CC1)OC(=O)c1ccncc12` (mixture of isomers) as the compound, how does the Ki [2] read?
The Ki was 849 nM.

With `CN(C(=O)Nc1ccn(-c2ccccc2F)n1)[C@H]1CC[C@@]2(CC1)Cc1cnccc1C(=O)O2` as the compound, how does the Ki [2] read?
The Ki was 188 nM.

Which Ki [2] does the source give for `CC(C)(C)S(=O)(=O)N[C@H]1CC[C@H](C(=O)Nc2ccc(C(F)(F)F)cn2)CC1` here?
Its Ki is 5 nM.

With `CCN(C(=O)Nc1cnc(-c2ccccc2)cn1)[C@H]1CC[C@@]2(CC1)Cc1ccccc1C(=O)O2` as the compound, how does the Ki [2] read?
The Ki was 11 nM.

For `CN(C(=O)Nc1ccn(-c2ccccc2F)n1)[C@H]1CC[C@]2(CC1)OCc1ccccc12`, which CLint (Liver microsomes [1]) is on record?
The CLint was 67 mL/min/kg.

And the Ki [2]?
Its Ki is 10 nM.

And the CLint (Liver microsomes [3])?
Its CLint is > 1120 mL/min/kg.

What does the source list for `CN(C(=O)Nc1ccn(-c2ccccc2F)n1)[C@H]1CC[C@@]2(CC1)Cc1ccccc1C(=O)O2`?
CLint (Liver microsomes [1]): 28 mL/min/kg; Ki [2]: 2.4 nM; CLint (Liver microsomes [3]): 290 mL/min/kg

For `CN(C(=O)Nc1cnc(-c2ccccc2)cn1)[C@H]1CC[C@@]2(CC1)Cc1cnccc1C(=O)O2`, which CLint (Liver microsomes [1]) is on record?
Its CLint is < 26 mL/min/kg.

And the Ki [2]?
Its Ki is 82 nM.

And the CLint (Liver microsomes [3])?
Its CLint is 86 mL/min/kg.

With `O=C1O[C@]2(CC[C@H](C(=O)Nc3ccn(-c4ccccc4F)n3)CC2)c2cnccc21` as the compound, how does the Activity (Rattus norvegicus [4]) read?
The Activity was “Active”.

Which results are given for `CN(C(=O)Nc1ccn(-c2ccccc2F)n1)[C@H]1CC[C@]2(CC1)OC(=O)c1ccccc12`?
CLint (Liver microsomes [1]): 24 mL/min/kg; Ki [2]: 0.7 nM; CLint (Liver microsomes [3]): 165 mL/min/kg

With `CN(C(=O)Nc1ccn(-c2ccccc2F)n1)[C@H]1CC[C@@]2(CC1)OC(=O)c1ccccc12` as the compound, how does the Ki [2] read?
The Ki was 22 nM.

With `O=C1O[C@]2(CC[C@@H](N(CC(F)(F)F)C(=O)Nc3cnc(-c4ccccc4)cn3)CC2)Cc2ccccc21` as the compound, how does the CLint (Liver microsomes [1]) read?
Its CLint is < 7 mL/min/kg.

What about the Ki [2] of the same compound?
The Ki was 2330 nM.

With `CN(C(=O)Nc1cnc(-c2ccccc2)cn1)[C@H]1CC[C@@]2(CC1)Cc1ccccc1C(=O)O2` as the compound, how does the CLint (Liver microsomes [1]) read?
The CLint was 59 mL/min/kg.

What about the Ki [2] of the same compound?
The Ki was 4.6 nM.

What about the CLint (Liver microsomes [3]) of the same compound?
The CLint was 333 mL/min/kg.

For `CN(C(=O)Nc1ccn(-c2ccccc2F)n1)[C@H]1CC[C@]2(CC1)OC(=O)c1ccncc12`, which CLint (Liver microsomes [1]) is on record?
The CLint was < 7 mL/min/kg.

And the Ki [2]?
Its Ki is 0.8 nM.

And the CLint (Liver microsomes [3])?
Its CLint is 28 mL/min/kg.

With `O=C(CC1CCC2(CC1)Cc1ccccc1C(=O)O2)Nc1cnc(-c2ccccc2)cn1` (mixture of isomers) as the compound, how does the Ki [2] read?
Its Ki is 301 nM.

What does the source list for `CN(C(=O)Nc1ccn(-c2ccccc2F)n1)[C@H]1CC[C@]2(CC1)COc1ccccc12`?
CLint (Liver microsomes [1]): 68 mL/min/kg; Ki [2]: 8 nM; CLint (Liver microsomes [3]): > 1120 mL/min/kg

Which results are given for `CN(C(=O)Nc1cnc(-c2ccccc2)cn1)[C@H]1CC[C@]2(CC1)OC(=O)c1ccncc12`?
CLint (Liver microsomes [1]): < 6 mL/min/kg; Ki [2]: 1 nM; Activity (Rattus norvegicus [5]): <10%; bioavailability [6]: 80%; Concentration (Brain): 27 nM; Cp(f) (Plasma): 67 nM; half-life [7]: 2 h; Activity (Rattus norvegicus [4]): inactive; Ratio [8]: 25; Ki [9]: > 10000 nM; Ratio [10]: 3.3; CLint (Liver microsomes [3]): < 25 mL/min/kg
